In ChEMBL document CHEMBL2321868, “The discovery of novel potent trans-3,4-disubstituted pyrrolidine inhibitors of the human aspartic protease renin from in silico three-dimensional (3D) pharmacophore searches” (J Med Chem, 2013):

Assays:
[1] = Plasma clearance in Sprague-Dawley rat at 2 mg/kg, iv by HPLC-MS analysis; type: ADME, organism-based; set-up: dose 2 mg/kg, route intravenous
Outline: (§1)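 Cannulated, fed Sprague–Dawley rats were given 2 mg/kg intravenously and 6 mg/kg orally. Oral bioavailability came from the two routes. t1/2, plasma clearance and Vdss were estimated. Oral Cmax and AUC were taken over 0–24 h.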

Rattus norvegicus [2] = test: Antihypertensive activity in po dosed double transgenic rat overexpressing human renin and human angiotensinogen assessed as reduction in mean arterial pressure; type: functional, organism-based; conditions: Artery
Outline: (§2)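 Double-transgenic rats overexpressing human renin and human angiotensinogen, with telemetry. Each received a single oral dose of 6 or 30 mg/kg. The read-out was mean arterial pressure, reported as the peak change from dosing.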

[3] = AUC (0 to 24 hrs) in jugular vein cannulated Sprague-Dawley rat at 6 mg/kg, po by HPLC-MS analysis; type: ADME, organism-based; set-up: time < 24 hr, dose 6 mg/kg, route oral; conditions: plasma; outline: as §1
[4] = Cmax in jugular vein cannulated Sprague-Dawley rat at 6 mg/kg, po by HPLC-MS analysis; type: ADME, organism-based; set-up: dose 6 mg/kg, route oral; conditions: in vivo; outline: as §1
[5] = Oral bioavailability in jugular vein cannulated Sprague-Dawley rat at 6 mg/kg by HPLC-MS analysis; type: ADME, organism-based; conditions: in vivo; outline: as §1
[6] = molecular target: Voltage-gated inwardly rectifying potassium channel KCNH2 (Homo sapiens, UniProt Q12809); test: Inhibition of human ERG by dofetilide binding assay
Outline: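 hERG affinity from an in vitro dofetilide binding assay. The IC50 is the mean of two independent measurements.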

[7] = molecular target: 5-hydroxytryptamine receptor 2B (Homo sapiens, UniProt P41595); test: Inhibition of 5-HT2B (unknown origin)
[8] = molecular target: 5-hydroxytryptamine receptor 2A (Homo sapiens, UniProt P28223); test: Inhibition of 5-HT2A (unknown origin)
[9] = molecular target: T1, 5-hydroxytryptamine receptor 1A (Homo sapiens, UniProt P08908); test: Inhibition of 5-HT1A (unknown origin)
T1 sequence (P08908 whole entry): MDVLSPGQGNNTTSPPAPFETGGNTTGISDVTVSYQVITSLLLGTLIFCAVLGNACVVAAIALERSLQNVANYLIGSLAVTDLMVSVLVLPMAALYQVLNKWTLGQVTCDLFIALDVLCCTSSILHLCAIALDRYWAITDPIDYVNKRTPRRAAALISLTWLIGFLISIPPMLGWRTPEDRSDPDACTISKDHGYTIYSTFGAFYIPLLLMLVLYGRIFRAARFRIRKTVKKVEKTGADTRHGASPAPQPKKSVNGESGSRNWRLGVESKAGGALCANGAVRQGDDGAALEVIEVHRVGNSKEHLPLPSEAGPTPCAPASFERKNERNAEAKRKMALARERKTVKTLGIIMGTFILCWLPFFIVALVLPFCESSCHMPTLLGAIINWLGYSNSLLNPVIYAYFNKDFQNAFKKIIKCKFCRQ

Beta-secretase 2 = molecular target: T2, Beta-secretase 2 (Homo sapiens, UniProt Q9Y5Z0); test: Inhibition of human recombinant BACE-2 expressed in baculovirus-infected insect sf9 cells using RE( EDANS)-EVNLDAEF-K(DABSYL)-R as substrate incubated for 1 hr prior to substrate addition measured after 1 hr by FRET-based enzymatic assay
T2 sequence (Q9Y5Z0 whole entry): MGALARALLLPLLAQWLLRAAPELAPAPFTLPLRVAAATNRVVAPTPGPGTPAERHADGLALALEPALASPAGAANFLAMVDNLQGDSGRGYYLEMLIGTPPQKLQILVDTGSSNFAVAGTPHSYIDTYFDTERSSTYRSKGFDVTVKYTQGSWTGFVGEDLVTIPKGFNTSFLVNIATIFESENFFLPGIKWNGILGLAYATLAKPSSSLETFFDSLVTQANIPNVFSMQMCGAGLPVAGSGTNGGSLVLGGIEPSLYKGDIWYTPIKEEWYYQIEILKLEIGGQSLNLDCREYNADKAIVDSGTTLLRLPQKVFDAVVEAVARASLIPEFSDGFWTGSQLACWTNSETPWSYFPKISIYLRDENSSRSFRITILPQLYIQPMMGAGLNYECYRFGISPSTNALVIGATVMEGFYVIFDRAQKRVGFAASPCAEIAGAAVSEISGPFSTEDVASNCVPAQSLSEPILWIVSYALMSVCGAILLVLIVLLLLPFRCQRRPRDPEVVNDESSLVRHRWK

Beta-secretase 1 = Beta-secretase 1 (Homo sapiens, UniProt P56817); test: Inhibition of human recombinant BACE-1 expressed in baculovirus-infected insect sf9 cells using RE( EDANS)-EVNLDAEF-K(DABSYL)-R as substrate incubated for 1 hr prior to substrate addition measured after 1 hr by FRET-based enzymatic assay
Gastricsin = molecular target: T3, Gastricsin (Homo sapiens, UniProt P20142); test: Inhibition of human recombinant pepsin C expressed in Escherichia coli using Dabcyl-E-R-Nle-F-L-S-F-P-EDANS as substrate incubated for 1 hr prior to substrate addition measured after 1 hr by FRET-based enzymatic assay
T3 sequence (P20142 whole entry): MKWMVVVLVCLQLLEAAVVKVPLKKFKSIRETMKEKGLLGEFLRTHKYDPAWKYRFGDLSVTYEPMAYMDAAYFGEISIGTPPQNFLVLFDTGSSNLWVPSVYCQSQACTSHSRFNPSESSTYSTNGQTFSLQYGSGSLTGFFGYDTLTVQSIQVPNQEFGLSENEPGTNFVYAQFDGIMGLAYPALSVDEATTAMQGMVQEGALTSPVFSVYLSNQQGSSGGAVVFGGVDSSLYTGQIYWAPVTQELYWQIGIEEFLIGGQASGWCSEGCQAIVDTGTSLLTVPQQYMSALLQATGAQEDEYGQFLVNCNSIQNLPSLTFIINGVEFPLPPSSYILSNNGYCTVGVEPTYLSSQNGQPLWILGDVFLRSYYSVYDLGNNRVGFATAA

Cathepsin D = Cathepsin D (Homo sapiens, UniProt P07339); test: Inhibition of human recombinant cathepsin-D expressed in baculovirus-infected insect sf9 cells using Ac- E-D(EDANS)-KPILFFRLG-K(Dabcyl)-E-Amid as substrate incubated for 1 hr prior to substrate addition measured after 1 hr by FRET-based enzymatic assay
Renin = molecular target: T4, Renin (Homo sapiens, UniProt P00797); test: Inhibition of human recombinant renin expressed in CHO cells using RE(EDANS)IHPFHLVIHTK(Dabcyl)R as substrate incubated for 1 hr prior to substrate addition measured after 2 hrs by FRET-based enzymatic assay
T4 sequence (P00797 whole entry): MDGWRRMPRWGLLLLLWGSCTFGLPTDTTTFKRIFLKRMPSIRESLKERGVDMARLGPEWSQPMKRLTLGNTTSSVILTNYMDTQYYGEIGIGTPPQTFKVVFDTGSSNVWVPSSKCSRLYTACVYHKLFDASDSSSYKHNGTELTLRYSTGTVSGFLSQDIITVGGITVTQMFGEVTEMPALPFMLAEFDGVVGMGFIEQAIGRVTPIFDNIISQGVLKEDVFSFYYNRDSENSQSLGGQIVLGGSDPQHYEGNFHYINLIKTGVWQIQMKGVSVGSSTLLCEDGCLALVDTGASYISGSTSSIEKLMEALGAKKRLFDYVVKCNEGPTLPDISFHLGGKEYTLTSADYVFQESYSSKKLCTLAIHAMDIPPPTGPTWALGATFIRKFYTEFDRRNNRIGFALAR

Rattus norvegicus [10] = test: Antihypertensive activity in double transgenic rat overexpressing human renin and human angiotensinogen assessed as reduction in mean arterial pressure at 6 mg/kg, po; type: functional, Artery; outline: as §2

Chain of Cathepsin D (P07339 65-162 limits assumed): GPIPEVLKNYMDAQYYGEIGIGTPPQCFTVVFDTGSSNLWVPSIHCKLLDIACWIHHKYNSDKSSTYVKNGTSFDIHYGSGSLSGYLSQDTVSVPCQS
Chain of Cathepsin D (P07339 169-412 limits assumed): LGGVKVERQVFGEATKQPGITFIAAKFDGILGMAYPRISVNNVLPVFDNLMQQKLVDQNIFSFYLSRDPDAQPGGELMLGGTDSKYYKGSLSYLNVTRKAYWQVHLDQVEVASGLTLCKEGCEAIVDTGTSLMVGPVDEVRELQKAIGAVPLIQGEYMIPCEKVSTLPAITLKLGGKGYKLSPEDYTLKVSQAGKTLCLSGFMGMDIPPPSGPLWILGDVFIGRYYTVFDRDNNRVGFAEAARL
Chain of Voltage-gated inwardly rectifying potassium channel KCNH2 (Q12809 whole entry): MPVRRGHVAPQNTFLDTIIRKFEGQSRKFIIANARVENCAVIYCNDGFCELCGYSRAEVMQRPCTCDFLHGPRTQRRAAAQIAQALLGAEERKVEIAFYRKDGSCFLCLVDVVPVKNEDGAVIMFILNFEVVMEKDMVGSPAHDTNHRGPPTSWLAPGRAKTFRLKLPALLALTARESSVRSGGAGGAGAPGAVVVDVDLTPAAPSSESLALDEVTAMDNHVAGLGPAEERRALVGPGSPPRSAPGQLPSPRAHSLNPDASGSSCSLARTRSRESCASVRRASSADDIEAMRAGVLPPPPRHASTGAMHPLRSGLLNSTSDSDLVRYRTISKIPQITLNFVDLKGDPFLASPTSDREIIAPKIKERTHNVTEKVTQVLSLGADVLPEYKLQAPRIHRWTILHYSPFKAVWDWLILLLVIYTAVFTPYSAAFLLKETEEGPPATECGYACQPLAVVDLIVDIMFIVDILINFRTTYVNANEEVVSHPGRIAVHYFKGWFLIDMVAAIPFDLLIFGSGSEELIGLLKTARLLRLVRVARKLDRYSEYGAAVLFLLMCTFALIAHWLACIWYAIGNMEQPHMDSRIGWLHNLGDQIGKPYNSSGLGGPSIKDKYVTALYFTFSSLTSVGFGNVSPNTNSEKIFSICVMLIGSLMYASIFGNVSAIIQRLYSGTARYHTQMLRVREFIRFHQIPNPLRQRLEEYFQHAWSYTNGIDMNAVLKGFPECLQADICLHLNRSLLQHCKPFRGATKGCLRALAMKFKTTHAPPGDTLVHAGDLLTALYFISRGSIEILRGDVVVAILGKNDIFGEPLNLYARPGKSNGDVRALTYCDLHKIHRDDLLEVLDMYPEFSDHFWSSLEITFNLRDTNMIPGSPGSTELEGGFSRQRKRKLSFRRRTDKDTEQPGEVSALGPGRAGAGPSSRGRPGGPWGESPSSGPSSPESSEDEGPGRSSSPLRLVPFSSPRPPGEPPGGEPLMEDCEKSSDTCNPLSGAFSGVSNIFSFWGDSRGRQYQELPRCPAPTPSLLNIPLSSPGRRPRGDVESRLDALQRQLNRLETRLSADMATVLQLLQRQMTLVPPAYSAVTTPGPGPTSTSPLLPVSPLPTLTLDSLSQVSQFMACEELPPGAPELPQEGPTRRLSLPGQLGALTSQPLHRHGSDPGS
Chain of Beta-secretase 1 (P56817 whole entry): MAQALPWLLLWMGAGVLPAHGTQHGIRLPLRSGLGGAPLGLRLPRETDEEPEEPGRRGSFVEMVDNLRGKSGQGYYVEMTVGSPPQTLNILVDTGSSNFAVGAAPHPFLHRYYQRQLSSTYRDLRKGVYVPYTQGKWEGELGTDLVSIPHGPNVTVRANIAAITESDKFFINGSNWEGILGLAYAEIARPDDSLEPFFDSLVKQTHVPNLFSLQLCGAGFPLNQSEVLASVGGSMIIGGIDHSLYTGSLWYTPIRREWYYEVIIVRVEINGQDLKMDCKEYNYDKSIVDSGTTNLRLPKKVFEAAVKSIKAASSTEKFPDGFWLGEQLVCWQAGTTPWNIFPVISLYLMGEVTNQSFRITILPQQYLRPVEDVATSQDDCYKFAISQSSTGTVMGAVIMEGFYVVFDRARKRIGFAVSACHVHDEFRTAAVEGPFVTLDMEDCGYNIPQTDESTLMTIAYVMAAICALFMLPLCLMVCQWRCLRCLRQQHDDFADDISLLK
Chain of 5-hydroxytryptamine receptor 2B (P41595 whole entry): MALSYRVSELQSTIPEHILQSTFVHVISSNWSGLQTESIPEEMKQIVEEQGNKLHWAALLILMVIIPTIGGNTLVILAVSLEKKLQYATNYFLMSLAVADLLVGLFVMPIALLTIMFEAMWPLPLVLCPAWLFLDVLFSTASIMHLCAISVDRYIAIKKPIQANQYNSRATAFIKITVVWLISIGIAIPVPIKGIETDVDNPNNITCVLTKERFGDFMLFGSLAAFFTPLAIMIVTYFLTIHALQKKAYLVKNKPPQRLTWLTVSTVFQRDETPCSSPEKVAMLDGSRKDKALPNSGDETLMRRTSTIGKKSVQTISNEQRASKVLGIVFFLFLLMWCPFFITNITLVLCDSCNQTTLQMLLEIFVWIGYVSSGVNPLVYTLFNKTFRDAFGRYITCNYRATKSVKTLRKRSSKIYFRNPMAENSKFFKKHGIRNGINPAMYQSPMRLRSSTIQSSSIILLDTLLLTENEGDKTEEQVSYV
Chain of 5-hydroxytryptamine receptor 2A (P28223 whole entry): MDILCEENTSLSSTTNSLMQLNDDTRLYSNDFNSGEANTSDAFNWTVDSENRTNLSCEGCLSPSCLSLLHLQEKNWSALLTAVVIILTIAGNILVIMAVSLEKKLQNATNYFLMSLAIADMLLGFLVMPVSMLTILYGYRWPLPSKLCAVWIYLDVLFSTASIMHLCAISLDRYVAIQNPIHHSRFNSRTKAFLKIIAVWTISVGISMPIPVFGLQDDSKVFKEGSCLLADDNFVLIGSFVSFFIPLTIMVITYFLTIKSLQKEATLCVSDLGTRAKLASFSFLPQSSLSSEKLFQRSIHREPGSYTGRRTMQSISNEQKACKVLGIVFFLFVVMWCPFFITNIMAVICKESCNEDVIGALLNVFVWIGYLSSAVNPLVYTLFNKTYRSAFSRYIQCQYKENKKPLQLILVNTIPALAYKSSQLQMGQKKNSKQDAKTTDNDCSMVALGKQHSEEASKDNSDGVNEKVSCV

- clearance [1]: 1.5 L/h/kg
- AUC(0-t) at 24 h [3]: 4.81 µM·h
- Cmax [4]: 1.31 µM
- bioavailability [5]: 53%
- IC50 [7]: > 1 µM
- IC50 [8]: > 1 µM
- IC50 [9]: > 1 µM
- IC50 (Beta-secretase 2): > 30 µM
- IC50 (Beta-secretase 1): > 30 µM
- IC50 (Gastricsin): > 30 µM
- IC50 (Cathepsin D): > 30 µM
- IC50 (Renin): 0.17 µM
SMILES: COCCCOc1cc(C(=O)N(C[C@@H]2CNC[C@H]2Cc2ccccc2)C(C)C)ccc1OC.Cl
- Activity (Rattus norvegicus [2]): Dose-dependent effect
- IC50 [6]: 14.5 µM
- Activity (Rattus norvegicus [10]): 15 mmHg
